This is a sample that favours compounds with a hit; in the whole collection about 1.5% have one here.
S100A4 MyoIIA: S100A4-myosin IIA interaction inhibition | P26447 | S100A4/TAMRA-MyoIIA peptide fluorescence polarization | inhibition, % at 10.7 µM | hit rate 0.14% among 360,000;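 active = mean inhibition of at least 70% across replicates, with every replicate also reaching that level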
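incubation = readout 5 min after mixing, signal stable up to 60 min | system = S100A4 monomer protein | buffer or medium = HEPES pH 7.2 with CaCl2, KCl, NaCl, DTT, Triton | benchmarks = neutral control DMSO, positive control TFP | also added = fluorescent myosin IIA peptide, 5 nM | compound dosing = one concentration per compound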
dFosB act-1: enhances mouse delta FosB homodimer DNA binding; P13346; purified delta FosB, TAMRA-CDK5 oligo fluorescence polarization; percent of positive-control signal above neutral wells; activation, % at 25 µM; hit rate 0.99% among 340,000; AID 493131;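 active = mean activation above about 17%, with every replicate also reaching it, limit read from the data, passing the limit was not always enough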
RAD52 anneal inh: blocks human RAD52 DNA annealing. P43351. recombinant RAD52 DNA annealing, FRET fluorescence. inhibition, % at 18.7 µM. hit rate 0.46% among 360,000;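 active = every replicate showing at least 50% inhibition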
RAD54 inh: blocks human RAD54 Holliday junction branch migration; FAM/BHQ fluorescence; Q92698; AID 602329; hit rate 0.14% among 360,000; inhibition, % at 10.4 µM;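 active = mean normalized replicate activity at least 40 and at least half of replicates scoring 40 or more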;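 note: inhibitors cause a drop in the FAM fluorescence signal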
Target sequence (Q92698 whole entry, looked up): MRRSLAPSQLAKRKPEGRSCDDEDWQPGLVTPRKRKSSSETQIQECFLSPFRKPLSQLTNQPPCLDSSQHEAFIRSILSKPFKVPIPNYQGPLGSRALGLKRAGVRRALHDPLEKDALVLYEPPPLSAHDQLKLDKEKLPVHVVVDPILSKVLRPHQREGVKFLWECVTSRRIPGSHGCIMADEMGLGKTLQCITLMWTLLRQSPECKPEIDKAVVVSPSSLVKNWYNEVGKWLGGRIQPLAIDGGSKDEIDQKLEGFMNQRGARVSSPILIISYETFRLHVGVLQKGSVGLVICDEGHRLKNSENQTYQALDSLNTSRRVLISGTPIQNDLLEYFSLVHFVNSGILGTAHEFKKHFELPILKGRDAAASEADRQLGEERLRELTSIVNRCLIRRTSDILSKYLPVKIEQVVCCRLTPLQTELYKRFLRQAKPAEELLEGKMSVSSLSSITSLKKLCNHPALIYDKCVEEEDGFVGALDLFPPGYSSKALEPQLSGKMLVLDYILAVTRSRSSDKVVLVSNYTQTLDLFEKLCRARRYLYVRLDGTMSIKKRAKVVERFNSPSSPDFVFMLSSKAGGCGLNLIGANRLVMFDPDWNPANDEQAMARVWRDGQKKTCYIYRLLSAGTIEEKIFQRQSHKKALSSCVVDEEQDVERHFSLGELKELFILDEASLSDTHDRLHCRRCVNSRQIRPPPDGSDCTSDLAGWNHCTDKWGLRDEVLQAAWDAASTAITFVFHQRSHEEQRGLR
AF4-AF9 inh: blocks AF4 peptide binding to human AF9 | AlphaScreen, biotin-AF4 peptide binding to FLAG-AF9 | inhibition, % at 10 µM | hit rate 0.47% among 350,000;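 active = every replicate reaching a set inhibition limit, whatever the replicate mean, cut at about 25% in these data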
dFosB act-2: activators of mouse delta FosB homodimer DNA binding. shares compounds with dFosB act-1. 2,400 tested, under 10 active. AID 588690. activation, % at 24.9 µM. purified delta FosB, TAMRA-CDK5 oligo fluorescence polarization; normalised: neutral wells 0, positive control 100;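 active = highest replicate activation at or above 34% and every replicate reaching that threshold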;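 note: higher polarization means more probe DNA bound by delta FosB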
Large screens that a line does not name were inactive (follow-up assays come after a bar, where shown).

O=C(c1ccc(F)cc1)N1CC(=O)N2[C@H](CO)[C@H](c3ccc(-c4cccnc4)cc3)[C@H]2C1	none (no result: dFosB act-1, RAD54 inh)
C[C@@H]1CN([C@@H](C)CO)C(=O)c2cc(NC(=O)c3ccncc3)ccc2O[C@@H](C)CCCCO[C@H]1CN(C)S(=O)(=O)c1cccs1	none (no result: dFosB act-1)
COc1c(/C=N/Nc2nc(N3CCCCC3)nc(N3CCCCC3)n2)cccc1[N+](=O)[O-]	none (no result: S100A4 MyoIIA, RAD52 anneal inh, AF4-AF9 inh)
Cc1cc(NC(=O)c2ccc(Br)c([N+](=O)[O-])c2)no1	dFosB act-1 46 | dFosB act-2 inactive
Cc1ccc(NC(=O)CSc2nc3nc(C)c(Br)cc3[nH]2)cc1F	dFosB act-1 57 | dFosB act-2 inactive
O=C(NC(Cc1ccccc1)c1nc2ccccc2[nH]1)c1ccc(Cl)c([N+](=O)[O-])c1 (stereo unspecified)	dFosB act-1 30.8 (no result: RAD54 inh) | dFosB act-2 inactive
COc1ccc(NC(=O)N(C)C[C@@H]2Oc3ccc(NC(=O)C4CCCCC4)cc3C(=O)N([C@@H](C)CO)C[C@H]2C)cc1	none (no result: dFosB act-1)
COc1cc(C(=O)Nc2ccc(Oc3ncnc4sc(-c5ccccc5)cc34)cc2)cc(OC)c1OC	dFosB act-1 68.2 (no result: S100A4 MyoIIA, RAD52 anneal inh, AF4-AF9 inh) | dFosB act-2 inactive
COc1ccc(NC(=O)c2cc(CN3C(=O)c4ccccc4C3=O)ccc2OC)cn1	dFosB act-1 18 (no result: S100A4 MyoIIA, RAD52 anneal inh, AF4-AF9 inh) | dFosB act-2 inactive
CC(C)Cc1nnc(NC(=O)CSc2nc(-c3ccccc3)cc(=O)[nH]2)s1	dFosB act-1 48.9 (no result: RAD54 inh) | dFosB act-2 inactive
O=C(Nc1cccnc1)c1cccc(-c2cc3ccccc3oc2=O)c1	dFosB act-1 46 (no result: RAD54 inh) | dFosB act-2 inactive
COc1ccc(C#Cc2ccc([C@@H]3[C@H](CO)N4CCCCN(C(=O)Nc5ccccc5)C[C@@H]34)cc2)cc1	none (no result: dFosB act-1)
O=C(Nc1ccc2c(c1)OCO2)N[C@@H]1CC[C@@H](CCNC(=O)C2CCCCC2)O[C@@H]1CO	none (no result: dFosB act-1)
CC(=O)c1c(C)[nH]c(C(=O)OCc2c(F)cccc2Cl)c1C	dFosB act-1 21.5 (no result: RAD54 inh) | dFosB act-2 inactive
O=C(N/N=C\c1ccc(CNS(=O)(=O)c2ccccc2)o1)C(=O)Nc1ccc(F)cc1	dFosB act-1 38 | dFosB act-2 inactive
Cc1cc(C)c2sc(NC(=O)c3ccc(N4C(=O)CCC4=O)cc3)nc2c1	dFosB act-1 79.8 (no result: RAD54 inh) | dFosB act-2 inactive
O=S(=O)(c1ccc(Cl)cc1)N1CCN(Cc2cccc(OCCO)c2)CC1	none (no result: dFosB act-1, RAD54 inh)
Cc1ccc(/C=C/c2ccc(N(C)C)cc2)[n+](C)c1	none
C[C@H](CO)N1C[C@H](C)[C@H](CN(C)C(=O)Cc2ccccc2)OCCCC[C@H](C)Oc2ccc(NC(=O)Cc3ccccc3)cc2C1=O	none (no result: dFosB act-1)
CO[C@H]1CN(C)C(=O)c2ccc(NC(=O)c3ccccc3F)cc2OC[C@H](C)N(C(=O)c2ccccc2F)C[C@@H]1C	none (no result: dFosB act-1)
COCc1cn(CC[C@H]2CC[C@@H](NC(=O)Nc3ccc(Cl)cc3)[C@H](CO)O2)nn1	none (no result: dFosB act-1)
C[C@H](CO)N1C[C@H](C)[C@@H](CN(C)Cc2ccc3c(c2)OCO3)Oc2ccc(NC(=O)Nc3cccc4ccccc34)cc2C1=O	none (no result: dFosB act-1)
COc1cccc(-c2ccc(NC(=O)C3CCCN(CCCn4nc(C)cc4C)C3)cc2)c1 (stereo unspecified)	dFosB act-1 26.9 | dFosB act-2 inactive
CC(=O)c1cccc(NC(=O)Cn2c(=O)oc3cc(S(=O)(=O)N4CCCC4)ccc32)c1	dFosB act-1 33 | dFosB act-2 inactive
COc1ccc(C(=O)Nc2ccc(Oc3nc(C)nc4sc(-c5ccccc5)cc34)cc2)cc1OC	dFosB act-1 33.6 (no result: S100A4 MyoIIA, RAD52 anneal inh, AF4-AF9 inh) | dFosB act-2 inactive
COc1ccc(-c2cc(C(F)F)n3ncc(C(=O)Nc4cccc(S(=O)(=O)N5CCOCC5)c4)c3n2)cc1	dFosB act-1 33 (no result: RAD54 inh) | dFosB act-2 inactive
CN1CCN(C(=O)c2cc(-c3cccc(Cl)c3)on2)CC1	none (no result: S100A4 MyoIIA, RAD52 anneal inh, AF4-AF9 inh)
O=C(c1ccc(F)cc1)N1CC[C@@H]2[C@H]1c1cc(C3=CCCCC3)ccc1N[C@@H]2CO	none (no result: S100A4 MyoIIA, dFosB act-1, RAD52 anneal inh, AF4-AF9 inh)
NC(N)=NS(=O)(=O)c1ccc(NC(=S)NC(=O)/C=C/c2ccc(F)cc2)cc1	none
C[C@@H]1CN([C@H](C)CO)C(=O)Cc2cc(NS(=O)(=O)c3ccccc3)ccc2O[C@@H]1CN(C)C(=O)NC1CCCCC1	none (no result: dFosB act-1)
CCn1cc(Br)c(C(=O)Nc2sc3c(c2C(N)=O)CCCC3)n1	dFosB act-1 76.0 (no result: S100A4 MyoIIA, RAD52 anneal inh, AF4-AF9 inh) | dFosB act-2 inactive
O=C(c1cc(-c2cccc(Cl)c2)on1)N1CCN(c2ccc(F)cc2)CC1	dFosB act-1 21.0 | dFosB act-2 inactive
